In ChEMBL document CHEMBL3407418, “Fragment-based drug discovery of 2-thiazolidinones as BRD4 inhibitors: 2. Structure-based optimization” (J Med Chem, 2015):

How the values were obtained:
[1] = target: Bromodomain-containing protein 4 (Homo sapiens, UniProt O60885); assay: Inhibition of BRD4(1) (unknown origin) incubated for 4 hrs by (+)-JQ1 fluorescent ligand based fluorescence anisotrophy
[2] = test system: HT-29; assay: Growth inhibition of human HT-29 cells after 72 hrs by SRB assay; assay type: functional, cell-based; conditions: HT-29, 72 h
Summary of the method: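 HT-29 cells are grown in McCoy's 5A with 10% FBS at 37 °C, 5% CO2. DMSO stocks (0.01 mol/L) are diluted in normal saline just before use. Cells are treated in triplicate with gradient concentrations for 72 h at 37 °C.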

[3] = Stability in human liver microsomes assessed as clearance at 1 uM pre-incubated for 5 mins followed by NADPH addition and measured after 5 to 30 mins post NADPH addition by LC/MS/MS method; assay type: ADME; conditions: read-out: CLH
Summary of the method: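 Human liver microsomes (0.5 mg/mL) preincubated with 1 µM compound for 5 min at 37 °C in 0.1 M phosphate pH 7.4 with 1 mmol EDTA and 5 mmol MgCl2. Started with 1 mmol NADPH; sampled at 0, 5, 10 and 30 min. Quenched with equal volume of cold acetonitrile, vortexed, and centrifuged at 10,000 × g.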

[4] = target: T1, CYP3A4 (Homo sapiens, UniProt P08684); assay: Inhibition of CYP3A4 in human liver microsomes at 10 uM using midazolam substrate preincubated for 5 mins before NADPH addition and measured after 20 mins post NADPH addition; assay type: ADME; conditions: probe midazolam
Summary of the method: (§1)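 Human liver microsomes 0.2 mg/mL, 1 mmol NADPH, 100 mmol phosphate pH 7.4, probe cocktail (10 μM midazolam, 100 μM testosterone, 10 μM dextromethorphan, 20 μM diclofenac, 100 μM phenacetin, 100 μM mephenytoin), test compound 10 μM or PBS; organic solvent <1%. 5 min preincubation at 37 °C, NADPH-generating system start, 20 min reaction; inhibition from metabolite formation relative to PBS.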

[5] = target: T1, CYP3A4; assay: Inhibition of CYP3A4 in human liver microsomes at 10 uM preincubated for 5 mins before NADPH addition and measured after 20 mins post NADPH addition; assay type: ADME
[6] = target: CYP2D6 (Homo sapiens, UniProt P10635); assay: Inhibition of CYP2D6 in human liver microsomes at 10 uM using dextromethorphan substrate preincubated for 5 mins before NADPH addition and measured after 20 mins post NADPH addition; assay type: ADME; conditions: liver microsomes, probe dextromethorphan; summary of the method: as §1
[7] = target: T2, Cytochrome P450 2C9 (Homo sapiens, UniProt P11712); assay: Inhibition of CYP2C9 in human liver microsomes at 10 uM using diclofenac substrate preincubated for 5 mins before NADPH addition and measured after 20 mins post NADPH addition; assay type: ADME; conditions: microsomes, 20 min, 10 µM; summary of the method: as §1
[8] = target: T3, CYP1A2 (Homo sapiens, UniProt P05177); assay: Inhibition of CYP1A2 in human liver microsomes at 10 uM using phenacetin substrate preincubated for 5 mins before NADPH addition and measured after 20 mins post NADPH addition; assay type: ADME; conditions: probe phenacetin; summary of the method: as §1
T3 sequence (P05177 whole entry): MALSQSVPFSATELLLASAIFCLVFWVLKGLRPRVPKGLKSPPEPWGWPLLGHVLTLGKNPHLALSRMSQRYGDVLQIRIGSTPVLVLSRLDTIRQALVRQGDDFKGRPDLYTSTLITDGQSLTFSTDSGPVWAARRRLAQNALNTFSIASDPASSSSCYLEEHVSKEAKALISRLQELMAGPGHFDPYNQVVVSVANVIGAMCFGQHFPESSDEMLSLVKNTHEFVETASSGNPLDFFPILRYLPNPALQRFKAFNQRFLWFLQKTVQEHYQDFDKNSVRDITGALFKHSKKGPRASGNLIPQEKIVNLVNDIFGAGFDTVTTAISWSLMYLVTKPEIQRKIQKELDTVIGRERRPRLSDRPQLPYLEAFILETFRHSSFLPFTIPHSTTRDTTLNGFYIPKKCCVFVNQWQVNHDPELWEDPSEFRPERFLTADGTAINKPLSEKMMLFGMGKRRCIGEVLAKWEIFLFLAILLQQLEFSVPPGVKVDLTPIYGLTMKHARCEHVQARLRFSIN

[9] = target: CYP2C19 (Homo sapiens, UniProt P33261); assay: Inhibition of CYP2C19 in human liver microsomes at 10 uM using mephenytoin substrate preincubated for 5 mins before NADPH addition and measured after 20 mins post NADPH addition; assay type: ADME; conditions: probe mephenytoin; summary of the method: as §1
[10] = target: Cytochrome P450 3A4 (Homo sapiens, UniProt P08684); assay: Time dependent inhibition of CYP3A4 in human liver microsomes at 10 uM using midazolam substrate preincubated for 5 mins before NADPH addition and measured after 20 mins post NADPH addition; assay type: ADME
[11] = target: Cytochrome P450 2D6 (Homo sapiens, UniProt P10635); assay: Time dependent inhibition of CYP2D6 in human liver microsomes at 10 uM using dextromethorphan substrate preincubated for 5 mins before NADPH addition and measured after 20 mins post NADPH addition; assay type: ADME
[12] = target: T2, Cytochrome P450 2C9; assay: Time dependent inhibition of CYP2C9 in human liver microsomes at 10 uM using diclofenac substrate preincubated for 5 mins before NADPH addition and measured after 20 mins post NADPH addition; assay type: ADME
[13] = target: T4, Cytochrome P450 1A2 (Homo sapiens, UniProt P05177); assay: Time dependent inhibition of CYP1A2 in human liver microsomes at 10 uM using phenacetin substrate preincubated for 5 mins before NADPH addition and measured after 20 mins post NADPH addition; assay type: ADME
T4 sequence (P05177 whole entry): T3 sequence (P05177 whole entry)

[14] = target: Cytochrome P450 2C19 (Homo sapiens, UniProt P33261); assay: Time dependent inhibition of CYP2C19 in human liver microsomes at 10 uM using mephenytoin substrate preincubated for 5 mins before NADPH addition and measured after 20 mins post NADPH addition; assay type: ADME
[15] = Growth inhibition of human MM1S cells after 72 hrs by CellTiter-Glo luminescent cell viability assay; conditions: MM1.S
[16] = test system: MV4-11; assay: Growth inhibition of human MV4-11 cells after 72 hrs by CellTiter-Glo luminescent cell viability assay; conditions: MV4-11, 72 h

T1 sequence (P08684 whole entry): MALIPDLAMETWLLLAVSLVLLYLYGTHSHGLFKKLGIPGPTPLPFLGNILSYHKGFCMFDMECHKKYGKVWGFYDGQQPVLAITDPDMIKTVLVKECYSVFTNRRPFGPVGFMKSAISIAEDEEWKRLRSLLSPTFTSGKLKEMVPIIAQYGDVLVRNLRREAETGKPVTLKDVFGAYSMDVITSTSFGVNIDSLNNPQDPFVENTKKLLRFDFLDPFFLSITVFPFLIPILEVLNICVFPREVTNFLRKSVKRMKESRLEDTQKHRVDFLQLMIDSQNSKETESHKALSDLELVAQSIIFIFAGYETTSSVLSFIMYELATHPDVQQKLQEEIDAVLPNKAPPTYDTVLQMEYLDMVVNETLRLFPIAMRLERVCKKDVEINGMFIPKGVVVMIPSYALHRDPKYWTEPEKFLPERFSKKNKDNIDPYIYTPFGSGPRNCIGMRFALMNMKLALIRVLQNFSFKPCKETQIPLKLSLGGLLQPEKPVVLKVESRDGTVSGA
T2 sequence (P11712 whole entry): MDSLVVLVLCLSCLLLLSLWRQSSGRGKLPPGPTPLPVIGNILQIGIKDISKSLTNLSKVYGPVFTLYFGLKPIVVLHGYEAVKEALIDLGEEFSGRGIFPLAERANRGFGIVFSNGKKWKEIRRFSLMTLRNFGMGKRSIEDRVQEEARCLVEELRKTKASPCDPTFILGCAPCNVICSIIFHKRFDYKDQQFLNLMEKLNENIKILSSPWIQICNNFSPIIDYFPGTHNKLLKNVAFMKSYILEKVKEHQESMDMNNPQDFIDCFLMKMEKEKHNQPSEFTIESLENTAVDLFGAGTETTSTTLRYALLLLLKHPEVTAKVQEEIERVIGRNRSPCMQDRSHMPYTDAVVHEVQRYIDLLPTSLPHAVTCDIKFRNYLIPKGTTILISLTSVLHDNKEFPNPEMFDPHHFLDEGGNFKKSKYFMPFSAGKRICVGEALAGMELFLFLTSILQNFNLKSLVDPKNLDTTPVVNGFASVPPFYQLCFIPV
Sequence of Cytochrome P450 3A4 (P08684 whole entry): as the sequence (P08684 whole entry) above
Sequence of CYP2D6 (P10635 whole entry): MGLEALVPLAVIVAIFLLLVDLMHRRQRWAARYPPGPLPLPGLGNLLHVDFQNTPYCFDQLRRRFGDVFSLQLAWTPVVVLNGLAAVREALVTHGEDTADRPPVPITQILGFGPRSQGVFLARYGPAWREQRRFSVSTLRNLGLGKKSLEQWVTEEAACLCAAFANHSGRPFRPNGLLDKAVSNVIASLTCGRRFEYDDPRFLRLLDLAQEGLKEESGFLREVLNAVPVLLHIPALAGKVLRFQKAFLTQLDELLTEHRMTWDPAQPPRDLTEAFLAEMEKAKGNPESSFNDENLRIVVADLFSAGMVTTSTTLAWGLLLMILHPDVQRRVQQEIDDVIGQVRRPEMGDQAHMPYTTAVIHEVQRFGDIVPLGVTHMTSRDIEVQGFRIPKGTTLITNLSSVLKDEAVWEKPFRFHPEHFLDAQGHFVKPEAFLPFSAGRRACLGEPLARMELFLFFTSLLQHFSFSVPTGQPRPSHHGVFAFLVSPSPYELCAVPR
Sequence of Cytochrome P450 2D6 (P10635 whole entry): as above
Sequence of Cytochrome P450 2C19 (P33261 whole entry): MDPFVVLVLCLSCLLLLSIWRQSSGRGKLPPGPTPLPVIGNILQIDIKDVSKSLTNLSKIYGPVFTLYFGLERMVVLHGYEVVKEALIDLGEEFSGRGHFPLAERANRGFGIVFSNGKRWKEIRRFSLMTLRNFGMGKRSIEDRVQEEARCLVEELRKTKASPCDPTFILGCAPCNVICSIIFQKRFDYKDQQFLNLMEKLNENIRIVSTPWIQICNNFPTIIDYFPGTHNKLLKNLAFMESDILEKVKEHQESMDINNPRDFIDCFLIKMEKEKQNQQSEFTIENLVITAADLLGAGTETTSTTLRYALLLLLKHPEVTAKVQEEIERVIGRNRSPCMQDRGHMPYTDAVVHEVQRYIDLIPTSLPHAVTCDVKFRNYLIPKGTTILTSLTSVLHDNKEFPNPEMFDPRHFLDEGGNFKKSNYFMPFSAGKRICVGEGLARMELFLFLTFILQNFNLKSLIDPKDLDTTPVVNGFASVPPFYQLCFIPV
Sequence of CYP2C19 (P33261 whole entry): as above

SMILES: CNc1cc(-c2csc(=O)[nH]2)cc(S(=O)(=O)NC2CCCC2)c1C
- IC50 [1]: 250 nM
- IC50 [2]: 850 nM
- microsomal CLint at 1 µM [3]: 174 µL/min/mg
- inhibition at 20 min, 10 µM [4]: 41%
- inhibition at 20 min, 10 µM [5]: 47%
- inhibition at 20 min, 10 µM [6]: 36%
- inhibition (INH) [7]: Not Active
- inhibition at 20 min, 10 µM [8]: 37%
- inhibition at 20 min, 10 µM [9]: 17%
- TDI [10]: Not Active
- TDI [11]: Not Active
- TDI [12]: Not Active
- TDI [13]: Not Active
- TDI [14]: Not Active
- IC50 [15]: 505 nM
- IC50 [16]: 198 nM
